Hits are enriched below; roughly 3% of the tested compounds scored in any of these assays.
Statin myotox sup: suppression of simvastatin myotoxicity; C2C12 myotubes + simvastatin, ATP luminescence, 48 h; scaled: DMSO 0, geranylgeraniol control 100; rescue of ATP level, % at 7.49 µM; actives 0.78% (n = 330,000); AID 602340;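 active = mean ATP rescue above about 67%, or every replicate alone reaching that limit, limit read from the data, passing the limit was not always enough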;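 note: myotubes were challenged with 10 µM simvastatin during compound exposure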
S100A4 inh HTS: blocks human S100A4 binding to myosin IIA peptide | actives 0.14% (n = 360,000) | inhibition, % at 10.7 µM | S100A4/TAMRA-MyoIIA peptide fluorescence polarization;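 active = mean inhibition of at least 70% across replicates, with every replicate also reaching that level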
Target sequence (P26447 whole entry, looked up): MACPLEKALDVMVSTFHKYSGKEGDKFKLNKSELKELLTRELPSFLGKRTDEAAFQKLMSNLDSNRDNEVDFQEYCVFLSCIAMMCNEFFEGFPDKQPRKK
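System – human S100A4 monomer protein, biochemical binding assay · Buffer or medium – Calcium-containing HEPES buffer, pH 7.2 · Timing – 5 min between mix addition and reading · Also added – TAMRA-labelled myosin IIA heavy-chain peptide probe, 5 nM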
Cneo AK release: Cryptococcus neoformans lysis via adenylate kinase release; C. neoformans lysis, adenylate kinase release luminescence, 4 h; normalised: neutral wells 0, clomiphene wells 100; lysis activity, % at 15 µM; actives 0.2% (n = 360,000);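 active = mean lysis activity across replicates of at least 80%, whatever share of replicates individually reach that level; inactive = mean lysis activity below 80%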
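Assay system: C. neoformans cells. Amount: yeast cell density of 5 × 10^6 cells/mL. Technique: AK luminescence. Buffer or medium: YPD. Times: static 4 h at 37 °C with compound, 1 h detection. Dosing: single-point compound dose. Read-out: lysis from increased AK signal.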
PGC1a acetyl inh: PGC1a acetylation modulation, inhibitor mode. AID 651687. U2OS PGC1a acetylation, AlphaScreen anti-acetyl-lysine; with virally co-expressed GCN5 acetyltransferase. inhibition, % at 15.6 µM. actives 0.17% (n = 350,000);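 active = every replicate shows inhibition of at least 40%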;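 note: 0% = neutral control wells and 100% = positive control wells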
SIRT5 inh: sirtuin-5 (human) deacylase inhibition | Q9NXA8 | Purified SirT5, succinyl-peptide AMC, trypsin-coupled fluorescence | inhibition, % at 15 µM | actives 1.1% (n = 330,000); in the data active = inhibition above about 15%
Target sequence (Q9NXA8 whole entry, looked up): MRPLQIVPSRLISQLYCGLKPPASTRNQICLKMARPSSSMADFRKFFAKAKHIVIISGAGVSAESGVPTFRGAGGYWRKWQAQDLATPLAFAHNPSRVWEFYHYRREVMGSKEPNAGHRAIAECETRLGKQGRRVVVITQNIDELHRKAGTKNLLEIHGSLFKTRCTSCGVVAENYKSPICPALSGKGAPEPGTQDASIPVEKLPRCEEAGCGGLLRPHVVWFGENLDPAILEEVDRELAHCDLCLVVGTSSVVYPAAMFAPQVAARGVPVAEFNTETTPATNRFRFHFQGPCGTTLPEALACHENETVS
Ecoli rRNA inh: inhibits bacterial ribosomal RNA function over humanized ribosomes. AID 720706. GFP signal change (wild-type ribosome), % (test concentration not listed). actives 1.6% (n = 350,000). E. coli WT GFP vs humanized-ribosome RFP mutants, fluorescence, 24 h; stronger effect = lower value; DMSO median 0, no signal -100;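 active = significant combined selectivity score with lowered wild-type GFP, culture density cut under 30%, mutant RFP and density less affected; inactive = any of these conditions unmet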
* marks the source's active call; other numbers are inactive results; ! = a repeat was not active.

`O=C(Nc1ccncc1)Nc1cccc(C(F)(F)F)c1` gave Statin myotox sup -13, S100A4 inh HTS -5, Cneo AK release -3, SIRT5 inh -1 and Ecoli rRNA inh -53.
`O=C(C[C@H]1C=C[C@@H](NC(=O)C2CCC2)[C@@H](CO)O1)Nc1nccs1` gave Statin myotox sup 4, S100A4 inh HTS -2, Cneo AK release -3, PGC1a acetyl inh 6, SIRT5 inh -7 and Ecoli rRNA inh 2.
`CN(CC(=O)NCc1ccco1)CC(=O)Nc1ccc(F)c(F)c1F` gave Statin myotox sup 109*, S100A4 inh HTS -3, Cneo AK release 2, PGC1a acetyl inh -8, SIRT5 inh 0 and Ecoli rRNA inh 22.
For COC(=O)C[C@@H]1CC[C@H]2[C@H](COc3ccc(NC(=O)c4cc(C)on4)cc3C(=O)N2C)O1 the results were Statin myotox sup -45, S100A4 inh HTS 5, Cneo AK release -5, PGC1a acetyl inh -3, SIRT5 inh -2 and Ecoli rRNA inh 0.
For Cc1noc(C)c1S(=O)(=O)N(C)C[C@H]1Oc2ccc(NC(=O)Cn3cnnn3)cc2CC(=O)N([C@H](C)CO)C[C@H]1C the results were Statin myotox sup 7, S100A4 inh HTS 4, Cneo AK release 3, PGC1a acetyl inh 0, SIRT5 inh 28* and Ecoli rRNA inh 2.
For CN(C[C@@H]1N[C@H](CO)[C@@H]1c1ccc(C2=CCCC2)cc1)S(C)(=O)=O the results were Statin myotox sup 6, S100A4 inh HTS -1, Cneo AK release 43, PGC1a acetyl inh 2, SIRT5 inh 16* and Ecoli rRNA inh 3.
Screening O=C(C[C@H]1CC[C@H]2[C@@H](COC[C@@H](O)CN2C(=O)c2ccccc2F)O1)NCc1ccccc1 returned Statin myotox sup 4, S100A4 inh HTS 13, Cneo AK release -1, PGC1a acetyl inh 4, SIRT5 inh -2 and Ecoli rRNA inh -2.
`O=C(N/N=C/c1ccc(N2CCOCC2)cc1)c1ccccc1NS(=O)(=O)c1cccs1` gave S100A4 inh HTS 10, PGC1a acetyl inh 0 and Ecoli rRNA inh -40*.
`CO/N=C/c1ccc(Sc2ccccc2N)c([N+](=O)[O-])c1` gave Statin myotox sup 128*, Cneo AK release 2 and PGC1a acetyl inh -3.
Screening Fc1ccc(C2=Nn3c(nnc3-c3n[nH]c4c3CCC4)SC2)cc1 returned Statin myotox sup 114*, Cneo AK release -1 and PGC1a acetyl inh -13.
For C[C@@H]1CN([C@@H](C)CO)S(=O)(=O)c2ccc(C3=CCCC3)cc2O[C@@H]1CN(C)Cc1ccccc1F the results were Statin myotox sup -105, S100A4 inh HTS 5, Cneo AK release 90*, PGC1a acetyl inh -7, SIRT5 inh -5 and Ecoli rRNA inh -2.
CCCCCCNc1c([N+](=O)[O-])c(=O)sc2ccccc12 was read as Statin myotox sup 0, S100A4 inh HTS 5, PGC1a acetyl inh -2, SIRT5 inh 0 and Ecoli rRNA inh -24*.
`CCOc1ccc2nc(NC(=O)C34CC5CC(CC(NC(C)=O)(C5)C3)C4)sc2c1` gave Statin myotox sup -2, S100A4 inh HTS 2, Cneo AK release -4, SIRT5 inh 4 and Ecoli rRNA inh -33*.
Screening C[C@@H]1CCCCO[C@@H](CN(C)S(=O)(=O)c2ccc(F)cc2)[C@H](C)CN([C@@H](C)CO)C(=O)c2cc(NC(=O)Nc3ccc4c(c3)OCO4)ccc2O1 returned S100A4 inh HTS -9, Cneo AK release -3, PGC1a acetyl inh -4, SIRT5 inh 21* and Ecoli rRNA inh 1.
O=S(=O)(NCCOCC(F)(F)C(F)F)c1ccc2oc3ccccc3c2c1 was read as Cneo AK release 3 and PGC1a acetyl inh 12.
`COc1ccc(C(=O)OCC(=O)c2ccc(F)cc2)cc1OC` gave Statin myotox sup 0, S100A4 inh HTS 2, Cneo AK release -3, SIRT5 inh -4 and Ecoli rRNA inh -22*.
For C[C@H]1CN([C@@H](C)CO)S(=O)(=O)c2ccc(C3=CCCCC3)cc2O[C@H]1CN(C)CC1CC1 the results were Statin myotox sup -43 and PGC1a acetyl inh -22.
For COc1ccccc1N(CC(=O)NCCSc1ccccc1)S(=O)(=O)c1ccccc1 the results were S100A4 inh HTS -5, Cneo AK release -5, PGC1a acetyl inh -8, SIRT5 inh -2 and Ecoli rRNA inh -31*.
For C[C@H](CO)N1C[C@H](C)[C@H](CN(C)C(=O)Cc2cccnc2)Oc2ncc(/C=C/c3ccccc3)cc2C1=O the results were Statin myotox sup 12, S100A4 inh HTS 0, Cneo AK release -1, PGC1a acetyl inh -2, SIRT5 inh -17 and Ecoli rRNA inh -1.
For C/C=C/c1cnc2c(c1)C(=O)N([C@H](C)CO)C[C@H](C)[C@@H](CN(C)C(=O)Nc1c(C)noc1C)O2 the results were Statin myotox sup -11, S100A4 inh HTS -15, Cneo AK release -1, PGC1a acetyl inh -10, SIRT5 inh 8 and Ecoli rRNA inh 5.
For CC(C)C[C@H](NC(=O)c1nc[nH]c1C(=O)NCC(=O)OCc1ccccc1)C(=O)OC(C)(C)C the results were Statin myotox sup 8, S100A4 inh HTS -2, Cneo AK release 0, SIRT5 inh 21* and Ecoli rRNA inh 8.
For CO[C@@H](C(=O)N(C)C[C@H]1OCc2ccccc2-c2ccccc2C(=O)N([C@@H](C)CO)C[C@@H]1C)c1ccccc1 the results were Statin myotox sup -13, S100A4 inh HTS -29, Cneo AK release -5, PGC1a acetyl inh 3, SIRT5 inh 19* and Ecoli rRNA inh 0.
Screening O=C(NC[C@H]1CC[C@@H]2[C@@H](CN2S(=O)(=O)c2ccccc2[N+](=O)[O-])O1)C1CC1 returned S100A4 inh HTS -5 and SIRT5 inh -4.
`N/C(=N\OC(=O)Oc1ccccc1)c1ccc([N+](=O)[O-])cc1` gave Cneo AK release 2 and PGC1a acetyl inh -1.
For COCCCNC(=S)Nc1cc(C)c(C)cc1C the results were Statin myotox sup 7, S100A4 inh HTS 0, PGC1a acetyl inh 75* and SIRT5 inh 1.
`Cc1cnc(NC(=O)c2cc3ccccc3o2)s1` gave S100A4 inh HTS 2, PGC1a acetyl inh 29, SIRT5 inh 112* and Ecoli rRNA inh 5.
For Cc1ccc(S(=O)(=O)N(C)C[C@H]2Oc3ccc(NC(=O)Nc4ccc(F)cc4)cc3C(=O)N([C@H](C)CO)C[C@H]2C)cc1 the results were Statin myotox sup -32, S100A4 inh HTS -5, Cneo AK release 1, PGC1a acetyl inh -13, SIRT5 inh 0 and Ecoli rRNA inh 0.

Assay outcomes deposited in PubChem by Broad Institute.
